This is a sample that favours compounds with a hit; in the whole collection about 3% have one here.
Measles CPE: compounds protecting cells from measles virus cytopathic effect, primary screen, measles RdRp inhibitor project, single point, MLSMR library, absorbance. Measles virus-infected cells, CPE protection. protection (pct of control), % at 4 µM. 1.5% of 140,000 active; in the data active means protection mostly above about 24%, no sharp cut-off; inactive means mostly below about 26%
SDO1 yeast rescue: growth rescue of sdo1-depleted yeast, primary screen, S. cerevisiae, bone marrow failure model. S. cerevisiae sdo1-depleted JHY4D growth rescue, OD600 30 h; active compounds read high; pdr5 snq2 efflux-pump mutant strain. z-score at 10 µM. 0.21% of 140,000 active. AID 817, 2007;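 active means z-score above 3 at both the 24 hr and the 30 hr optical density reads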;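 further: z-score against mean and SD of all compound wells on the same plate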
sEH inhibitor: soluble epoxide hydrolase inhibitors, primary screen, biochemical, human sEH; Bifunctional epoxide hydrolase 2 (Homo sapiens), P34913; recombinant human sEH enzymatic activity assay; 0.34% of 91,000 active; inhibition, % at 2 µM; in the data active means inhibition above about 80%
Target sequence (P34913 whole entry, looked up): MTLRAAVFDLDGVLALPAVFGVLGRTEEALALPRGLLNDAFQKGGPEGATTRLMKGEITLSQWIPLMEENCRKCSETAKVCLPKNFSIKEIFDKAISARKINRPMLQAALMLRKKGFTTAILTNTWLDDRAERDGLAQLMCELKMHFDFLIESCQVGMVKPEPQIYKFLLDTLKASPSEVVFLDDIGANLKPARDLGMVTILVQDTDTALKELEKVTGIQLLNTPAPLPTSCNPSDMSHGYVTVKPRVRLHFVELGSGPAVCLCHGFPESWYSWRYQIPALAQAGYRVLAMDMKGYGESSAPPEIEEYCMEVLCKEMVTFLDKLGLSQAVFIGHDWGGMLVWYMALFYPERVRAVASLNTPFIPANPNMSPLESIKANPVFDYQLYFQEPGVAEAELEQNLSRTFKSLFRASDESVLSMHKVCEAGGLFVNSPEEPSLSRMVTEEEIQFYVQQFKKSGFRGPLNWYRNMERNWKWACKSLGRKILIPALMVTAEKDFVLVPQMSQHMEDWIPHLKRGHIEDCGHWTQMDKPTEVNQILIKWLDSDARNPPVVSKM
sEH activator: soluble epoxide hydrolase activators, primary screen, biochemical, human sEH. Bifunctional epoxide hydrolase 2 (Homo sapiens), P34913. purified human sEH enzymatic activity, activator screen. activation, % at 2 µM. 0.04% of 91,000 active; in the data active means activation above about 37%
BB579 growth dn: growth inhibitors of yeast BB579 in restrictive medium, primary screen, yeast lifespan-shortening project, S. cerevisiae; OD615, 48 h; inhibition, % at 10 µM; 0.51% of 140,000 active; AID 804, 2007;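 active means inhibition above a set limit, 3 SD over the mean compound inhibition, cut at about 44% in these data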
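System: DeaD yeast strain BB579; buffer or medium: CSMM-D dextrose restrictive medium; technique: OD at 615 nm; schedule: 4 h cell preincubation, 48 h compound exposure, 30 °C humidified; doses: single 10 µM dose; controls: amphotericin B 10 µg/mL, positive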
Yeast lifespan up: compounds extending yeast replicative lifespan, primary screen, S. cerevisiae, OD615. S. cerevisiae growth with nicotinamide; deaD strain in restrictive glucose medium. inhibition of the nicotinamide effect, % at 10 µM. 0.68% of 130,000 active;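 active means inhibition above a set limit, placed 3 SD over the median of all compounds, cut at about 26% in these data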;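 further: 0% = nicotinamide-treated wells and 100% = cells grown without nicotinamide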
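Buffer or medium: CSMM-D glucose medium, restrictive; test system: modified budding yeast, DeaD strain; compound: single dose 10 µM compound, 0.25% DMSO; schedule: culture preincubation 4 h, compound exposure 48 h, both 30 °C; detection: optical density (absorbance) at 615 nm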
* marks the source's active call; other numbers are inactive results; . = not tested or not shown; [ ] = another dose, or the depositor's remark.

SMILES	Measles CPE	SDO1 yeast rescue	sEH inhibitor	sEH activator	BB579 growth dn	Yeast lifespan up
CCCCCn1c(Sc2ncccn2)nc2c1c(=O)[nH]c(=O)n2C	38*	-0.11	4	-4	-16	-13
N/C(=N\c1nc2c(c(=O)[nH]1)CCC2)Nc1ccccc1	48*	-0.19	.	.	-18	-4
COc1ccc(Nc2ccnc(Nc3ccc(OC)cc3)n2)cc1	6	-2.2	.	.	-43	-6
CN(C)c1ccc(/C=N/NC(=O)C2COc3ccccc3O2)o1 (stereo not drawn)	17*	0.05	.	.	-36	-6
CC(C)N=C(NS(=O)(=O)c1ccccc1)C(Cl)(Cl)Cl	22	-1.8	.	.	-28	40*
Cc1cc(C)cc(NC(=O)CN2CCC(NC(=O)Cc3ccccc3)CC2)c1	3	0.63	4	-4	-5	27*
O=C(COc1ccccc1)n1nc(-c2ccc(Cl)cc2)nc1NCc1ccco1	40*	0.33	4	-6	-77	-6
Cc1csc(=N)n1CC(=O)N1CCc2ccccc21	26*	0.96	.	.	-46	-7
CCOc1ccc(C2=NNC(c3cccs3)=Nc3ccc(OCC)cc32)cc1	6	-2.1	-14	12	-48	47*
COc1ccccc1OCC(=O)O	3	0.33	4	-1	0	-4
CCc1ccc(OCC(=O)NC(NC(=S)Nc2ccccc2OC)C(Cl)(Cl)Cl)cc1 (stereo not drawn)	43*	-0.98	.	.	-34	17
CCOc1ccc(NC(=O)N2CCC(c3ccc(C)cc3)C2)cc1 (stereo not drawn)	4	0.26	82*	-82	-20	-5
CS(=O)(=O)N(Cc1ccccc1)c1ccc(C(=O)Nc2ccc3c(c2)OCO3)cc1	5	-0.35	3	-2	-38	-6
COC(=O)C/C=C/[C@@H](C)[C@@H](/C=N/OCC[C@@H]1C=C[C@H](OC(C)=O)[C@@H](COC(C)=O)O1)NS(=O)(=O)c1ccc(C)cc1	4	-0.09	.	.	-17	1
Cc1cccc2sc(NC(=O)Cn3cccc3)nc12	77*	0.44	-1	1	2	-11
O=C(C(c1ccccc1)c1ccccc1)N1CCC(c2nc(-c3ccccc3Cl)no2)CC1	37*	-1.5	-7	7	-41	.
CCOCC(=O)N1CCc2ccccc21	14	0.01	-11	9	-59	-18
CCc1cc[n+](-c2nc3ccccc3nc2[N-]S(=O)(=O)c2ccc(Br)s2)cc1	9	0.61	.	.	-9	7
Cc1ccc(S(=O)(=O)N(C)C)cc1NC(=O)c1cncc(Br)c1	16	-1.6	.	.	-14	-2
O=C(Nc1c(C(=O)Nc2cccc3ccccc23)cnn1-c1ccccc1)c1ccco1	7	0.14	-1	7	-22	.
Cc1cc(N(CC(=O)NC(C)C)S(C)(=O)=O)ccc1Br	16	0.23	.	.	10	-3
CCc1c(C(=O)NCc2ccccc2Cl)[nH]c(C)c1C(C)=O	34*	0.35	.	.	-15	-6
CCOC(=O)C(C(=O)OCC)C(C(=O)OCC)N1CCOCC1 (stereo not drawn)	9	-0.54	-2	0	-48	-2
CC12CCC(c3n[nH]c(=S)nc31)C2(C)C (stereo not drawn)	5	1.9	.	.	3	-3
CC(=O)c1cccc(NC(=O)C2CCCN(S(=O)(=O)c3ccc(F)cc3)C2)c1 (stereo not drawn)	3	0.48	11	-10	-23	1
SMILES	Measles CPE	SDO1 yeast rescue	sEH inhibitor	sEH activator	BB579 growth dn	Yeast lifespan up
O=C(NNS(=O)(=O)c1ccc([N+](=O)[O-])cc1)c1cnn(-c2ccccc2)c1-n1cccc1	9	1.4	8	-5	5	-1
c1ccc(CCn2nnnc2CN2CCCc3ccccc32)cc1	16	-0.62	-20	20	-51	-9
C=CCNc1nc(N)c(C(=C(C#N)C#N)c2ccc(Br)cc2)s1	21	-1.7	.	.	-17	-3
COC(=O)c1cc(NC(=O)CC2SCCNC2=O)cc(C(=O)OC)c1 (stereo not drawn)	48*	1.8	8	-8	0	-11
CCc1ccc(S(=O)(=O)NCc2csc(-c3ccccc3)n2)s1	11	-0.77	.	.	-72	44
COc1ccc(C2CC23N=C(c2ccccc2)OC3=O)cc1 (stereo not drawn)	43*	-0.57	.	.	-14	45*
CSCCC(NS(=O)(=O)c1ccc2ccccc2c1)C(=O)OCC(=O)c1ccc(C(C)C)cc1 (stereo not drawn)	3	-0.15	.	.	-16	6
COc1ccnc(Oc2ccc(C)cc2C)c1C#N	9	-0.07	-7	5	-7	-2
O=C(O)c1cc2nc(-c3ccccc3)cc(C(F)(F)F)n2n1	6	0.26	-9	8	29	57*
O=C(NNC(=O)C1CC1c1ccccc1)Nc1cccc(Cl)c1 (stereo not drawn)	6	1.1	10	-7	-23	-3
Cc1cccc2c1-c1sc(C(=O)Nc3nccs3)cc1CO2	21	-1.1	-52	53*	-22	-6
Cc1cc(C(=O)Cn2cncn2)c(C)n1CCc1ccc(F)cc1	68*	-0.17	8	-9	-10	-16
CCCC(c1nnnn1Cc1ccco1)N1CCN(C(=O)c2ccco2)CC1 (stereo not drawn)	44*	1.3	15	-15	-31	0
CC(C)CCn1c(S(=O)(=O)O)nc2ccccc21	5	0.21	-1	5	-25	-9
CN(C)CCNC(=O)COc1ccc(Cl)cc1Cl	5	0.69	.	.	-24	3
C=CCn1c(C)cc(C(=O)CSc2nnc(NCc3ccccc3)s2)c1C	3	-2.2[9.2 µM]	5	-4	64*	-9
Cc1nn(-c2ccccc2)c2sc(-c3n[nH]c(=S)o3)cc12	0	0.01	.	.	72*	-23
COC(=O)c1sccc1NC(=O)CN(C)NS(=O)(=O)c1ccc(Cl)cc1	44*	-1	-1	2	3	-17
O=C(NNC1=NCCC1)c1cccc(Br)c1	26	0.84	2	2	-21	-3
O=C(Cc1cccs1)N/N=C/C(Br)=C/c1ccccc1	48*	-0.8	24	-23	-42	-1
CCOc1ccc(CCn2c(-c3ccco3)nc3ccccc3c2=O)cc1OCC	44*	0.84	-14	10	-56	-9
COc1ccc(OC)c(/C=N/NC(=O)c2csc3ccccc23)c1	0	0.13	84*	-84	-40	-8
c1coc(-c2nnc3sc(Cc4cccs4)nn23)c1	41	-0.36	9	-8	-31	-24
CCOc1cc(NC(=S)NCCCN2CCOCC2)c(OCC)cc1NC(=O)C1CC1	5	0.89	.	.	-16	-2

Source: PubChem (several laboratories)
